# Laboratory results: ChEMBL document CHEMBL4190346, “Structure-based design, synthesis, and biological evaluation of withaferin A-analogues as potent apoptotic inducers” (Eur J Med Chem, 2017)
# pIC50: −log10 of the molar value. Calls of active or inactive are those of the source. No cut-off for these calls is given here.
# Columns and labels:
# Vero [1] = assay: Cytotoxicity against African green monkey Vero cells assessed as reduction in cell viability using compound addition to cell culture cells in log phase of growth and incubated for 48 hrs by MTT assay; assay type: cell-based, Chlorocebus sabaeus; details: Chlorocebus sabaeus, Vero, 48 h; read-out: IC50
# A549 [2] = assay: Cytotoxicity against human A549 cells assessed as reduction in cell viability using compound addition to cell culture cells in log phase of growth and incubated for 48 hrs by MTT assay; assay type: functional, cell-based; details: Homo sapiens, A549, 48 h; read-out: IC50
# MCF7 (Homo sapiens) [3] = assay: Ratio of IC50 for cytotoxicity against human MCF7 cells incubated for 48 hrs to IC50 for cytotoxicity against human MCF7 cells incubated for 72 hrs
# HeLa [4] = assay: Cytotoxicity against human HeLa cells assessed as reduction in cell viability using compound addition to cell culture cells in log phase of growth and incubated for 48 hrs by MTT assay; assay type: functional, cell-based; details: Homo sapiens, HeLa, 48 h; read-out: IC50
# MCF7 [5] = assay: Ratio of IC50 for cytotoxicity against human MCF7 cells incubated for 48 hrs to IC50 for cytotoxicity against human MCF7 cells incubated for 72 hrs; assay type: functional
# MCF7 [6] = assay: Cytotoxicity against human MCF7 cells assessed as reduction in cell viability using compound addition to cell culture cells in lag phase of growth and incubated for 48 hrs by MTT assay; assay type: functional, cell-based; details: Homo sapiens, MCF7, 48 h; read-out: IC50
# Vero [7] = assay: Cytotoxicity against African green monkey Vero cells assessed as reduction in cell viability using compound addition to cell culture cells in lag phase of growth and incubated for 48 hrs by MTT assay; assay type: cell-based, Chlorocebus sabaeus; details: Chlorocebus sabaeus, Vero, 48 h; read-out: IC50
# HeLa [8] = assay: Cytotoxicity against human HeLa cells assessed as reduction in cell viability using compound addition to cell culture cells in lag phase of growth and incubated for 48 hrs by MTT assay; assay type: functional, cell-based; details: Homo sapiens, HeLa, 48 h; read-out: IC50
# A549 [9] = assay: Cytotoxicity against human A549 cells assessed as reduction in cell viability using compound addition to cell culture cells in lag phase of growth and incubated for 48 hrs by MTT assay; assay type: functional, cell-based; details: Homo sapiens, A549, 48 h; read-out: IC50
# MCF7 [10] = assay: Cytotoxicity against human MCF7 cells assessed as reduction in cell viability using compound addition to cell culture cells in log phase of growth and incubated for 48 hrs by MTT assay; assay type: functional, cell-based; details: Homo sapiens, MCF7, 48 h; read-out: IC50
# MCF7 (Homo sapiens) [11] = assay: Ratio of IC50 for cytotoxicity against human MCF7 cells incubated for 48 hrs to IC50 for cytotoxicity against human MCF7 cells incubated for 72 hrs; remark: listed apart in the source
# HeLa [12] = assay: Induction of apoptosis in human HeLa cells assessed as increase in caspase-3 activity by measuring pNA release level at 12 uM incubated for 4 hrs using c-DEVD-pNA substrate by colorimetric assay; assay type: functional
# Procedure, shortened: (§1)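 HeLa cells in DMEM with 10% FBS were exposed for 4 h (fixed 24 or 32 level for 8 h). Staurosporine for 4 h served as the positive control. Cells were lysed at 4 °C for 10 min and centrifuged, and supernatant protein was measured by Bradford. Caspase-3 activity was read colorimetrically as nmol pNA/min/mL, with treated/untreated OD ratios. Values are means ± SD of three independent experiments in triplicate.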
# HeLa [13] = assay: Induction of apoptosis in human HeLa cells assessed as increase in caspase-3 activity by measuring pNA release level at 32 uM incubated for 4 hrs using c-DEVD-pNA substrate by colorimetric assay; assay type: functional; procedure, shortened: as §1
# HeLa [14] = assay: Induction of apoptosis in human HeLa cells assessed as increase in caspase-3 activity by measuring pNA release level at 16 uM incubated for 4 hrs using c-DEVD-pNA substrate by colorimetric assay; assay type: functional; procedure, shortened: as §1
# HeLa [15] = assay: Induction of apoptosis in human HeLa cells assessed as increase in caspase-3 activity by measuring pNA release level at 24 uM incubated for 4 hrs using c-DEVD-pNA substrate by colorimetric assay; assay type: functional; procedure, shortened: as §1
# HeLa [16] = assay: Induction of apoptosis in human HeLa cells assessed as […] by measuring pNA release level at 32 uM incubated for 8 hrs using c-DEVD-pNA substrate by colorimetric assay; assay type: functional, cell-based; procedure, shortened: as §1
# HeLa [17] = assay: Induction of apoptosis in human HeLa cells assessed as increase in caspase-3 activity by measuring pNA release level at 8 uM incubated for 4 hrs using c-DEVD-pNA substrate by colorimetric assay; assay type: functional; procedure, shortened: as §1
SMILES,pIC50 (Vero [1]),pIC50 (A549 [2]),Ratio IC50 (MCF7 (Homo sapiens) [3]),pIC50 (HeLa [4]),Ratio IC50 (MCF7 [5]),pIC50 (MCF7 [6]),pIC50 (Vero [7]),pIC50 (HeLa [8]),pIC50 (A549 [9]),pIC50 (MCF7 [10]),Ratio IC50 (MCF7 (Homo sapiens) [11]),Activity (HeLa [12]),Activity (HeLa [13]),Activity (HeLa [14]),Activity (HeLa [15]),Activity (HeLa [16]),Activity (HeLa [17])
CC1=C(COC(=O)c2ccoc2)C(=O)O[C@@H]([C@@H](C)[C@H]2CC[C@H]3[C@@H]4C[C@H]5O[C@]56[C@@H](OC(=O)c5ccoc5)C=CC(=O)[C@]6(C)[C@H]4CC[C@]23C)C1,6.05,5.42,>3,5.42,>3,5.82,6.05,5.54,5.44,5.77,>3,,,,,,
CC1=C(CO)C(=O)O[C@@H]([C@@H](C)[C@H]2CC[C@H]3[C@@H]4C[C@H]5O[C@]56[C@@H](O)[C@@H](N(Cc5ccccc5)Cc5ccccc5)CC(=O)[C@]6(C)[C@H]4CC[C@]23C)C1,4.81,< 4.40,>3,< 4.40,>3,4.81,4.48,4.65,4.40,4.73,>3,,,,,,
CCC(=O)OCC1=C(C)C[C@H]([C@@H](C)[C@H]2CC[C@H]3[C@@H]4C[C@H]5O[C@]56[C@@H](OC(=O)CC)C=CC(=O)[C@]6(C)[C@H]4CC[C@]23C)OC1=O,6.10,5.39,,5.96,,5.62,5.82,5.68,5.59,5.96,,1.1 nmol/min/mL,1.7 nmol/min/mL,2.3 nmol/min/mL,1.6 nmol/min/mL,Active,0.58 nmol/min/mL
CCCC(=O)OCC1=C(C)C[C@H]([C@@H](C)[C@H]2CC[C@H]3[C@@H]4C[C@H]5O[C@]56[C@@H](O)C=CC(=O)[C@]6(C)[C@H]4CC[C@]23C)OC1=O,6.30,5.66,,5.92,,5.62,6.15,5.72,5.59,6.00,,0.72 nmol/min/mL,1.33 nmol/min/mL,1.22 nmol/min/mL,1.24 nmol/min/mL,Active,0.54 nmol/min/mL
C=C1C(=O)O[C@@H]([C@@H](C)[C@H]2CC[C@H]3[C@@H]4C[C@H]5O[C@]56[C@@H](O)[C@@H](OC)CC(=O)[C@]6(C)[C@H]4CC[C@]23C)C=C1C,< 4.40,< 4.40,,< 4.40,,< 4.40,< 4.40,< 4.40,< 4.40,4.64,,,,,,,
CC(=O)OCC1=C(C)C[C@H]([C@@H](C)[C@H]2CC[C@H]3[C@@H]4C[C@H]5O[C@]56[C@@H](OC(=O)c5ccc(Br)cc5)C=CC(=O)[C@]6(C)[C@H]4CC[C@]23C)OC1=O,6.05,5.77,,5.68,,6.40,6.30,5.92,5.68,6.22,,,,,,,
CCCCCCCCCCCC(=O)OCC1=C(C)C[C@H]([C@@H](C)[C@H]2CC[C@H]3[C@@H]4C[C@H]5O[C@]56[C@@H](O)C=CC(=O)[C@]6(C)[C@H]4CC[C@]23C)OC1=O,5.33,4.91,,5.33,,5.62,5.72,5.43,4.99,5.46,,,,,,,
CC1=C(COC(=O)C(C)(C)C)C(=O)O[C@@H]([C@@H](C)[C@H]2CC[C@H]3[C@@H]4C[C@H]5O[C@]56C(=O)C=CC(=O)[C@]6(C)[C@H]4CC[C@]23C)C1,6.00,5.64,,5.72,,6.00,5.39,5.40,5.43,5.92,,,,,,,
